Assays:
E. coli PBP 1b = target: T1, E. coli PBP 1b (Escherichia coli, UniProt P02919); test: Lipid II-based in vitro transglycosylation assay; format: biochemical; details: read-out: Inhibition of PBP 1b activity at 50 μM
T1 sequence (P02919 1-844): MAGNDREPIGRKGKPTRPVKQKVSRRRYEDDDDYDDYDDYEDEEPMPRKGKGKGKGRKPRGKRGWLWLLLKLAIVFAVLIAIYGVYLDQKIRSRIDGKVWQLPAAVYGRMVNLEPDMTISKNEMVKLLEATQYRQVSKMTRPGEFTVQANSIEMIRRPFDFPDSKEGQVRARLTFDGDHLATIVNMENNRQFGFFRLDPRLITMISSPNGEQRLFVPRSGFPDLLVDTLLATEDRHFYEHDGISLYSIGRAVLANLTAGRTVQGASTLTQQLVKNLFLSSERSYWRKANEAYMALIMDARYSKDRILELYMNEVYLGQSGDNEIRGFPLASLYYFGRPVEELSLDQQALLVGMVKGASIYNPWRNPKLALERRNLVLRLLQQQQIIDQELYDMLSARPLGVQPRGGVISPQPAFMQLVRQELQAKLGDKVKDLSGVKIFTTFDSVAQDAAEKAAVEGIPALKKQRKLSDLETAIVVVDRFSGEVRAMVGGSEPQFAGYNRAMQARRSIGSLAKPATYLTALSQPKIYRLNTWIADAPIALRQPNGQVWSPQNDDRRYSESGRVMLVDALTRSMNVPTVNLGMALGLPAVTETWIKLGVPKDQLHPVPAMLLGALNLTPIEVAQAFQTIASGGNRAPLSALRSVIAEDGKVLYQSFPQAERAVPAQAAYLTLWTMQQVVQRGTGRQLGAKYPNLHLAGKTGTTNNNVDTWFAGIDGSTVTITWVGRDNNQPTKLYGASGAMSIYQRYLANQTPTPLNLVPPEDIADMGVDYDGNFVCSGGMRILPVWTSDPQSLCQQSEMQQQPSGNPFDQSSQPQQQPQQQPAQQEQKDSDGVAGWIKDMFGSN
Outline: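 E. coli PBP 1b (13.2 nM) is preincubated with test compound for 5 min at 30 °C. Buffer: 50 mM HEPES pH 7.5, 200 mM NaCl, 10 mM CaCl2, 0.08% decyl PEG, 10% DMSO, 15% methanol, 2 U μL−1 muramidase. Dansyl-lipid II (5 μM) is added for 5 min at 30 °C. Moenomycin A (1 μM, 10 min) quenches […]. Read by anion-exchange HPLC, in duplicate. IC50 from Hill fit; Ki via IC50 = Ki(1 + [s]/Km), Km = 1.8 μM.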

E. coli (25922) = test: Antimicrobial susceptibility test; format: cell-based; details: Escherichia coli, 18 h, read-out: MIC E. coli (25922)
Outline: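 Exponential-phase cells diluted to about 5 × 10^5 cfu mL−1, in CA-MHB for S. aureus ATCC 29213 and MHB for E. coli ATCC 25922. Test compound serially diluted in DMSO from a DMSO stock; final DMSO 1% (v/v), with 1% DMSO controls. After 37 °C for 18 h, OD600 is read and % inhibition taken against controls. MIC is the lowest concentration giving ≥90% inhibition. Three independent assays.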

- inhibition at 50 µM (E. coli PBP 1b): 100%
- MIC (E. coli (25922)): > 96 µg/mL
SMILES: C=C(C/C=C(\C)CCC=C(C)C)CCC(C)(C)/C=C/CC/C(C)=C\CO[C@H](COP(=O)(O)O[C@H]1O[C@H](C(N)=O)[C@@](C)(O)[C@H](OC(N)=O)[C@H]1O[C@@H]1O[C@H](CO[C@@H]2O[C@H](CO)[C@@H](O)[C@H](O)[C@H]2O)[C@@H](O[C@@H]2O[C@H](C)[C@@H](O[C@@H]3O[C@H](C(=O)NC4=C(O)CCC4=O)[C@H](O)[C@H](O)[C@H]3O)[C@H](O)[C@H]2NC(C)=O)[C@H](O)[C@H]1NC(C)=O)C(=O)O [Moenomycin A]

Source: PMC9033243 (RSC Advances, 2021)
